# Compound activity from PubChem BioAssay.
# Only some compounds are listed: those with a hit (about 3.7% of all), similar ones and a draw of the others.
# procasp7 counter = procaspase-7 activators, primary screen, counter-screen for procaspase-3 activator project, biochemical, absorbance, HTS, human; actives 0.093% (n = 330,000); activation, % at 8.5 µM; AID 463210, 2010; recombinant procaspase-7, Ac-DEVD-pNA absorbance 405 nm; D23A/D198A/D206A triple mutant, cannot self-cleave; scale: DMSO 0, 5 µM enzyme 100; Caspase-7 (Homo sapiens), P55210;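 active means percent activation above the screen-wide mean plus 3 SD, cut at about 25% in these data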
#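 System: Procaspase-7 triple mutant (PC-7 D3A); measure: % activation from two-timepoint absorbance difference, scaled to controls; times: 1 h compound preincubation, 2 h substrate cleavage, 25 °C; also added: Ac-DEVD-pNA substrate, 400 µM as added; measured by: Epi-absorbance of released pNA at 405 nm, two timepoints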
# proCasp3 act = activators of human procaspase-3 D3A mutant, primary screen, biochemical, absorbance, PC-3 D3A mutant, single concentration; recombinant procaspase-3 D3A, Ac-DEVD-pNA absorbance 405 nm; activation, % at 8.5 µM; Caspase-3 (Homo sapiens), P42574; actives 0.11% (n = 330,000);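 active means activation above the mean of all tested compounds plus 3 SD, cut at about 21% in these data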
# Target sequence (P42574 whole entry D9A/D28A/D175A): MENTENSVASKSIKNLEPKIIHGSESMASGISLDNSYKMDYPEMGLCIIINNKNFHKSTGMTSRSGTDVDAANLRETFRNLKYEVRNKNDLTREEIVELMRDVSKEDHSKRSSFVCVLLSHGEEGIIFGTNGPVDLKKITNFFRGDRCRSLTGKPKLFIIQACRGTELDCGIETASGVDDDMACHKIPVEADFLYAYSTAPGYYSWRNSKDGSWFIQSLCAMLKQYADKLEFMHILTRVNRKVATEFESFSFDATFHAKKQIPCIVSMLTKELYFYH
#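 Test system: Procaspase-3 D3A mutant, all three cleavage aspartates alanine | Dosing: Single dose, 8.5 µM nominal compound, 0.8% DMSO | Schedule: 1 h preincubation, 2 h reaction | Technique: 405 nm absorbance of p-nitroaniline, reads at 0 and 120 min | Repeats: One well per compound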
# MPTP block = mitochondrial permeability transition pore inhibitors, primary screen, biochemical, isolated mouse mitochondria, absorbance; Ca2+ swelling absorbance, 30 min; inhibition, % at 10 µM; actives 1.4% (n = 360,000);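 active means inhibition of 50% or more, scaled per plate between neutral and stimulator controls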
# aDG glyco up = activators of alpha-DG glycosylation, primary screen, uHTS, Pro5-aDG cells, AlphaScreen; activation, % at 10 µM; alpha-DG glycosylation AlphaScreen (IIH6); 0% Pro5, 100% B10-LARGE cell signal; actives 0.22% (n = 360,000);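 active means activation of at least 8% versus controls, or a plate z-score of at least 8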;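 further: Pro5 are CHO cells carrying HIG-tagged alpha-DG that lacks glycosylation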
# GRIN3A LBD mod = binders of NR3A ligand-binding domain, primary screen, biophysical, differential scanning fluorimetry, uHTS. NR3A LBD differential scanning fluorimetry, Tm shift; 0% = protein alone, 100% = glycine-bound protein. Tm shift relative to glycine control, % at 25 µM. actives 2.5% (n = 340,000). AID 1259313, 2017;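 active means melting temperature shift of at least 10% of the positive control shift, at one fixed dose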
# Rh123 counter = fluorescence retest of MPTP screen hits in isolated mitochondria, single concentration | shares compounds with MPTP block | AID 624504, 2012 | actives 78% (n = 5,000) | inhibition, % at 10 µM | membrane potential, Rhodamine 123 fluorescence; in the data active means inhibition above about 22%
# Numbers stand for hits; – = inactive; · = not tested or not shown.
SMILES,procasp7 counter,proCasp3 act,MPTP block,aDG glyco up,GRIN3A LBD mod,Rh123 counter
CCn1c(C)nc2cc(S(N)(=O)=O)ccc21,–,–,–,–,–,·
Cc1ccccc1OCCC(=O)Nc1cccc(S(=O)(=O)Nc2ccccc2Cl)c1,–,–,77.3,–,14.9,75.3
CCOC(=O)c1ccc(NC(=O)CCc2nc(-c3ccccc3Cl)no2)cc1,–,–,89.0,–,–,75.6
CN1CCC(N2CCN(C3CN(Cc4ccc(F)cc4)S(=O)(=O)C3)CC2)CC1 (configuration not stated),·,·,–,–,·,·
O=C(CN1c2ccccc2Sc2ccccc21)NNC(=S)Nc1ccc(Cl)cc1Cl,–,–,82.9,–,21.4,76.6
CC1CCCC(NC(=O)COC(=O)/C=C/c2ccco2)C1C (configuration not stated),–,–,–,–,–,·
Cc1ccc(S(=O)(=O)N2CCN(C(=O)CCc3c[nH]c4ccccc34)CC2)c(C)c1,–,–,–,–,–,·
COc1cc(/C=N/N(c2ccccc2)c2ccccc2)ccc1O,–,–,–,–,–,·
Cc1ccc(C(=O)Nc2ccc(Br)c(C(F)(F)F)c2)cc1,–,–,94.1,–,10.3,83.0
c1ccc(-[n+]2nc(Nc3cccc4ccccc34)sc2-c2c3ccccc3cc3ccccc23)cc1,–,–,98,–,–,93
c1ccc(CNc2nc(NCc3ccccc3)c3sccc3n2)cc1,·,·,91.3,–,·,103.7
CN1/C(=C\C=N\O)C(C)(C)c2ccccc21,–,–,–,–,–,·
CN(c1ccccc1)S(=O)(=O)c1ccc(NC(=O)CC(=O)c2ccccc2)cc1,·,·,57,–,16,93
O=C(NCC(c1cccs1)N1CCOCC1)c1ccccc1NS(=O)(=O)c1ccc(Cl)c([N+](=O)[O-])c1 (configuration not stated),–,–,80,–,–,77
CCOC(=O)c1csc(NC(=O)CCS(=O)(=O)c2ccc(Cl)cc2)n1,·,·,–,–,·,·
S=C(Nc1ccc(Nc2ccccc2)cc1)NC1CCCCCC1,–,–,63.1,–,–,65.6
COc1cccc(-c2ncc3ccccc3c2COC(=O)N2CCCCC2)c1,–,–,–,–,–,·
O=[N+]([O-])c1ccc2nc(-c3ccncc3)[nH]c2c1,–,–,–,–,–,·
O=C(NC(NC(=S)Nc1cccc(Cl)c1)C(Cl)(Cl)Cl)OCc1ccccc1 (configuration not stated),–,–,91,–,29,76
O=C(Cc1ccc([N+](=O)[O-])cc1)Nc1cc(C(F)(F)F)cc(C(F)(F)F)c1,–,–,76.8,–,–,97.9
NCCOc1ccc(C23CC4CC(CC(C4)C2)C3)cc1,–,–,76.2,–,–,–
Cc1ccc2cccc(OCC(=O)NCCC3=CCCCC3)c2n1,–,–,–,–,–,·
O=C(Nc1ccc(Cl)cc1Cl)c1ccc(-c2ccccc2)cc1,–,–,–,–,–,·
